According to PubChem BioAssay:
The source made the active and inactive calls. Cut-off read from the data, not from the text of the source, unless noted: active = inhibition above about 30%; inactive = the rest.

How the values were obtained:
[1] = reduced viability of SK-BR-3 breast cancer cells – cell-based, 24 h, human, pilot screen (AID 572;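 active = viability at or below 10% of carrier control in both of two separate runs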;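 note: compound exposure lasted between 18 and 24 h rather than exactly 24 h; 100% = carrier-treated control wells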); conditions: SK-BR-3 viability, CellTiter-Glo luminescence, at 10 µM, stronger effect = lower value
[2] = HUVEC growth inhibition – cell-based, human, primary screen (AID 575;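 active = viability at or below 30% in both replicate assays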;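 note: 100% = median of untreated cell wells with 0.1% DMSO on each plate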); conditions: HUVEC proliferation, CellTiter-Glo luminescence, 72 h; at 10 µM; stronger effect = lower value
Method in brief: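 Material: primary human umbilical vein endothelial cells / Schedule: 72 h exposure, 37 °C, 5% CO2, 30 min RT equilibration / Signal: ATP-based CellTiter-Glo luminescent read / Read-out basis: percent of median DMSO-control luminescence / Control set: 32 DMSO-only cell-control wells (high), 32 MePR drug-control wells (low) per plate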

[3] = H69AR cell proliferation blockers – human, duplicate replicates, primary screen (AID 580;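 active = viability at or under a set limit in both replicates, limit being median viability minus 3 SD, cut at about 48% in these data, passing the limit was not always enough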;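 note: 100% = mean luminescence of untreated wells and 0% = no signal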); conditions: H69AR lung tumor cells viability, ATP luminescence, 72 h; at 10 µM; stronger effect = lower value
[4] = MRP1 drug-resistance reversers in H69AR cells – cell-based, doxorubicin co-treatment, pilot screen (AID 601;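 active = viability loss from added drug above about 55%, and viability with drug at most 40%, in both replicates, limit read from the data, passing the limit was not always enough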); conditions: CellTiter-Glo, 72 h, at 10 µM; for differential viability (reversal): stronger effect = higher value
[5] = yeast transport mutant growth inhibition pilot in 384-well plates, post-Golgi transport modulator project (AID 636; in the data active = inhibition above about 31%); conditions: absorbance 615 nm, about 18 h, stronger effect = higher value
[6] = growth suppression of yeast trafficking mutant, preliminary HTS, modulators of trafficking downstream of Golgi apparatus project, 1536-format plate, OD 615 nm (AID 637); conditions: yeast transport mutant growth, absorbance 615 nm, 18 h; stronger effect = higher value
[7] = H69AR cells + 2 uM doxorubicin, measured here: viability with 2 uM doxorubicin, stronger effect = lower value
[8] = H69AR cells, compound alone cytotoxicity

Compound	viability [1]	viability [2]	viability [3]	differential viability (reversal) ([4]; H69AR cells + 2 uM doxorubicin)	viability [4, 7] [%]	viability [4, 8] [%]	inhibition [5]	inhibition [6]
O=C(O)c1ccccc1Nc1cccc(C(F)(F)F)c1	135% (inactive)	69.6% (inactive)	88.6% (inactive)	11.3% (inactive)	77.3	88.6	-1.3% (inactive)	2% (inactive)
N/C(=N/O)c1nc(N2CCCCC2)nc(N2CCCCC2)n1	115% (inactive)	80.5% (inactive)	94.9% (inactive)	-0.21% (inactive)	95.1	94.9	-0.65% (inactive)	-0.98% (inactive)
O=C(CSc1nc2ccccc2o1)N1CCN(C(=O)c2ccco2)CC1	117% (inactive)	102% (inactive)	94.5% (inactive)	1.25% (inactive)	93.3	94.5	-6.67% (inactive)	-1.45% (inactive)
COC(=O)Cc1c(C)nc2nc[nH]n2c1=O	88% (inactive)	93% (inactive)	105% (inactive)	9.79% (inactive)	95.3	105	-4.73% (inactive)	-2.91% (inactive)
O=C(CN1C(=O)c2cccc3cccc1c23)Nc1ccccc1C(=O)NCc1ccco1	89% (inactive)	108% (inactive)	78.9% (inactive)	-2.93% (inactive)	81.8	78.9	-1.49% (inactive)	-8.67% (inactive)
O=C(NCC1CCCO1)C1CCC(CNS(=O)(=O)c2ccccc2)CC1 (stereo unspecified)	101% (inactive)	81.6% (inactive)	90.3% (inactive)	5.42% (inactive)	84.8	90.3	1.95% (inactive)	-1.31% (inactive)
CCSc1nc(O)c(C2OC(=O)c3c2ccc(OC)c3OC)c(=O)n1-c1ccccc1 (stereo unspecified)	129% (inactive)	94.5% (inactive)	96.5% (inactive)	11.4% (inactive)	85.1	96.5	-9.45% (inactive)	4.35% (inactive)
O=C(CN1CCC(n2nnc3ccccc32)CC1)Nc1ccc2c(c1)CCC2	64% (inactive)	92% (inactive)	89.3% (inactive)	1.24% (inactive)	88.1	89.3	-8.63% (inactive)	2% (inactive)
O=C(O)c1cccc(COCC(F)(F)C(F)F)c1	90% (inactive)	88.2% (inactive)	102% (inactive)	6.01% (inactive)	95.9	102	-0.41% (inactive)	-3.87% (inactive)
CC(C)(C)C(=O)NC1CCN(C(=O)N2CCCC2)CC1	93% (inactive)	102% (inactive)	94.5% (inactive)	11.3% (inactive)	83.2	94.5	-8.24% (inactive)	2.91% (inactive)
CN1C(C(=O)Nc2ccccn2)=C(O)c2ccccc2S1(=O)=O	115% (inactive)	94.7% (inactive)	101% (inactive)	13.4% (inactive)	87.7	101	0.39% (inactive)	-0.83% (inactive)
c1ccc(Cn2nnnc2CN2CCCC2)cc1	112% (inactive)	101% (inactive)	99.4% (inactive)	2.88% (inactive)	96.5	99.4	-6.3% (inactive)	0.48% (inactive)
CCOc1ccc(-c2nc(C#N)c(NCc3ccc4c(c3)OCO4)o2)cc1	68% (inactive)	58.8% (inactive)	70.4% (inactive)	0.795% (inactive)	69.6	70.4	1.03% (inactive)	-0.5% (inactive)
COc1cccc(-c2csc(N3CCN(CC(=O)Nc4ccc5c(c4)OCO5)CC3)n2)c1	106% (inactive)	78.9% (inactive)	80.3% (inactive)	-1.21% (inactive)	81.5	80.3	-2.34% (inactive)	0% (inactive)
COc1ccc(S(=O)(=O)Nc2ccccc2OC)cc1C	107% (inactive)	93.8% (inactive)	83.1% (inactive)	-7.08% (inactive)	90.2	83.1	0% (inactive)	0.82% (inactive)
NC(N)=NC(=O)c1nc(Cl)c(N)nc1N	117% (inactive)	86.5% (inactive)	91.2% (inactive)	-4.34% (inactive)	95.5	91.2	-2.34% (inactive)	1.67% (inactive)
O=C1C2CCCN2C(c2ccccc2)N1c1ccc(Cl)cc1 (stereo unspecified)	110% (inactive)	79.1% (inactive)	104% (inactive)	19% (inactive)	85.2	104	-4.67% (inactive)	-5.82% (inactive)
